ChEMBL document CHEMBL3414552, “Design and structure activity relationship of tumor-homing histone deacetylase inhibitors conjugated to folic and pteroic acids” (Eur J Med Chem, 2015)
Active and inactive are the calls of the source. The calls are words filed in the database; no cut-off is given here.

The molecules below were run against T1, Histone deacetylase 8 (Homo sapiens, UniProt Q9BY41) (assay: Inhibition of His-tagged HDAC8 (unknown origin) expressed in Escherichia coli BL21(DE3) after 60 mins by MALDI mass spectrometry).
T1 sequence (Q9BY41 whole entry): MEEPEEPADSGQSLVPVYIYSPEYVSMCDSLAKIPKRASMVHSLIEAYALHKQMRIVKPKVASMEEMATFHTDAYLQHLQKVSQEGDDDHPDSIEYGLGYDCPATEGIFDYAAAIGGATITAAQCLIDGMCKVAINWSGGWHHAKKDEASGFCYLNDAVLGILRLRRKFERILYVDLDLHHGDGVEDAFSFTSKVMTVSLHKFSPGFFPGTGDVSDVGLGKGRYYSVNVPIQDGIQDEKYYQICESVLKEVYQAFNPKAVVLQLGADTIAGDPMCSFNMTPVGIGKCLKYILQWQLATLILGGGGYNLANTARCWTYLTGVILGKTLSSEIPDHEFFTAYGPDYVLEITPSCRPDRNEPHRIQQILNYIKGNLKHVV
Work on `Nc1nc2ncc(CNc3ccc(C(=O)NO)cc3)nc2c(=O)[nH]1` yielded an IC50 of 0.581 µM. `Nc1nc2ncc(CNc3ccc(C(=O)N[C@@H](CCC(=O)NCCCCCCCCC(=O)NO)C(=O)O)cc3)nc2c(=O)[nH]1` gave an IC50 of 1.56 µM. Work on `Nc1nc2ncc(CNc3ccc(C(=O)N[C@@H](CCC(=O)NCCCCCCCC(=O)Nc4cc(-c5cccs5)ccc4N)C(=O)O)cc3)nc2c(=O)[nH]1` yielded an IC50 of 10 µM.

These molecules were tested against T2, Histone deacetylase 1 (Homo sapiens, UniProt Q13547) (assay: Inhibition of HDAC1 (unknown origin) after 60 mins by MALDI mass spectrometry).
T2 sequence (Q13547 whole entry): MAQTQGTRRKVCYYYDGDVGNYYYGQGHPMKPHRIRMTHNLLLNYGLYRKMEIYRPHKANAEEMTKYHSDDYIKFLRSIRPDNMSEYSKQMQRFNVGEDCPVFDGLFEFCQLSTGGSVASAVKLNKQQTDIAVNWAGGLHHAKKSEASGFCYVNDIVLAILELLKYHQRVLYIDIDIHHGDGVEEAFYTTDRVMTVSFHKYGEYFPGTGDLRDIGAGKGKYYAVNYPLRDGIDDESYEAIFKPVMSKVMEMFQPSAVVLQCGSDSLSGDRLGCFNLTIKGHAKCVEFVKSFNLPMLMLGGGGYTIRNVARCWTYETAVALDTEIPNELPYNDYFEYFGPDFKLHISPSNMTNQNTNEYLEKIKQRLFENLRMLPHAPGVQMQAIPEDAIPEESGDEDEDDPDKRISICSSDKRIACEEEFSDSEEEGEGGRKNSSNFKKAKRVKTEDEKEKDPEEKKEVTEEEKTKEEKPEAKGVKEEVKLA
With `Nc1nc2ncc(CNc3ccc(C(=O)NO)cc3)nc2c(=O)[nH]1` the IC50 was 2.39 µM. Molecule `Nc1nc2ncc(CNc3ccc(C(=O)N[C@@H](CCC(=O)NCCCCCCC(=O)Nc4cc(-c5cccs5)ccc4N)C(=O)O)cc3)nc2c(=O)[nH]1` has an IC50 of 0.435 µM. `Nc1nc2ncc(CNc3ccc(C(=O)N[C@@H](CCC(=O)NCCCCCCCCC(=O)NO)C(=O)O)cc3)nc2c(=O)[nH]1` was tested, and the IC50 was 2.76 µM. Work on `Nc1nc2ncc(CNc3ccc(C(=O)N[C@@H](CCC(=O)NCCCCCCCCC(=O)Nc4cc(-c5cccs5)ccc4N)C(=O)O)cc3)nc2c(=O)[nH]1` yielded an IC50 of 0.309 µM. Work on `Nc1nc2ncc(CNc3ccc(C(=O)N[C@@H](CCC(=O)NCCCCCCCC(=O)Nc4cc(-c5cccs5)ccc4N)C(=O)O)cc3)nc2c(=O)[nH]1` yielded an IC50 of 0.287 µM. `Nc1nc2ncc(CNc3ccc(C(=O)N[C@@H](CCC(=O)NCCCC(=O)Nc4cc(-c5cccs5)ccc4N)C(=O)O)cc3)nc2c(=O)[nH]1` was tested, and the IC50 was 2.94 µM.

Species: Homo sapiens
Experiment: Selectivity ratio of IC50 for His-tagged HDAC1 (unknown origin) to IC50 for His-tagged HDAC6 (unknown origin)
Outline: (§1)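 Enzyme (250 nM) was incubated with inhibitor for 60 min at 37 °C in Tris-HCl pH 8.0 buffer containing NaCl, KCl, MgCl2 and BSA. Substrates were GRK(ac)FGC for HDAC1/HDAC8 and GRK(ac)YGC for HDAC6. Reactions were TSA-quenched, immobilized on maleimide SAMs and read by MALDI (SAMDI); deacetylation was taken as the product fraction.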
Molecule `Nc1nc2ncc(CNc3ccc(C(=O)NO)cc3)nc2c(=O)[nH]1` has a Ratio IC50 of 130.

These molecules were tested against T2, Histone deacetylase 1 (assay: Inhibition of His-tagged HDAC1 (unknown origin) expressed in Escherichia coli BL21(DE3) at 10 uM after 60 mins by MALDI mass spectrometry).
Outline: as §1
`Nc1nc2ncc(CNc3ccc(C(=O)N[C@@H](CCC(=O)NCCCC(=O)NO)C(=O)O)cc3)nc2c(=O)[nH]1` showed an inhibition of under 20%. `Nc1nc2ncc(CNc3ccc(C(=O)N[C@@H](CCC(=O)NO)C(=O)O)cc3)nc2c(=O)[nH]1` was tested, and the inhibition was under 20%.

Each molecule was assayed against T3, Protein deacetylase HDAC6 (Homo sapiens, UniProt Q9UBN7) (assay: Inhibition of HDAC6 (unknown origin) after 60 mins by MALDI mass spectrometry).
T3 sequence (Q9UBN7 whole entry): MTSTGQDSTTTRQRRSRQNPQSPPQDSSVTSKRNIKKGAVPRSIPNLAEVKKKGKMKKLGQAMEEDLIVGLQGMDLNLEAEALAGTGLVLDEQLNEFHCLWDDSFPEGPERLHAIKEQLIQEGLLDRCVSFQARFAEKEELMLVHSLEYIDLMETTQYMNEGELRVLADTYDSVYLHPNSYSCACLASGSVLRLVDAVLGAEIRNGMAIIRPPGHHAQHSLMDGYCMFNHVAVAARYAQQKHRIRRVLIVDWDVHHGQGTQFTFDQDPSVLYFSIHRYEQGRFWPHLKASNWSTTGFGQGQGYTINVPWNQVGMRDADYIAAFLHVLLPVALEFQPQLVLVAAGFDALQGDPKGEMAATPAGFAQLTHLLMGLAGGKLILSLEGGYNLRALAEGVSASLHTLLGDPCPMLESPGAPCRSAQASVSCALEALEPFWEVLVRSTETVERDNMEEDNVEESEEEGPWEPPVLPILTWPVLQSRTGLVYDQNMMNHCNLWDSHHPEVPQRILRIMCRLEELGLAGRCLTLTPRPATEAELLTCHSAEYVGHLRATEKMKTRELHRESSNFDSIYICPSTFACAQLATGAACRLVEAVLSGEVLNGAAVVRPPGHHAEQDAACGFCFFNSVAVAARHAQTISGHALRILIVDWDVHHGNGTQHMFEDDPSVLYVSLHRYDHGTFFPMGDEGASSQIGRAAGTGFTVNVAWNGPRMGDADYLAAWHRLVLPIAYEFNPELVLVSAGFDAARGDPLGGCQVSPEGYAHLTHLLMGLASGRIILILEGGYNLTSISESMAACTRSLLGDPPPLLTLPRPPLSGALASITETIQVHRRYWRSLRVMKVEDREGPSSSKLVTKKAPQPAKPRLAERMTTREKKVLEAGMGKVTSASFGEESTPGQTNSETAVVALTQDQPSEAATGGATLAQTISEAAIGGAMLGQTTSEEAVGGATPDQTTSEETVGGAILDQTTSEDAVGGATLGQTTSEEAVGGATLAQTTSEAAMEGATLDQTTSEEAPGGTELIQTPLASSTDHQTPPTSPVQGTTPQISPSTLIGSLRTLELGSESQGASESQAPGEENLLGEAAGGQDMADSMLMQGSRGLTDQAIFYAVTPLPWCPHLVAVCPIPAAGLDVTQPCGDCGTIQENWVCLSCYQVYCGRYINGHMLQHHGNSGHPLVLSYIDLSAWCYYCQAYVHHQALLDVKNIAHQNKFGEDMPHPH
For `Nc1nc2ncc(CNc3ccc(C(=O)NO)cc3)nc2c(=O)[nH]1`, the IC50 was 0.0176 µM. In the case of `Nc1nc2ncc(CNc3ccc(C(=O)N[C@@H](CCC(=O)NCCCC(=O)NO)C(=O)O)cc3)nc2c(=O)[nH]1`, the IC50 is reported as 8.05 µM. `Nc1nc2ncc(CNc3ccc(C(=O)N[C@@H](CCC(=O)NCCCCCCCCC(=O)NO)C(=O)O)cc3)nc2c(=O)[nH]1` gave an IC50 of 0.179 µM.

The molecules below were run against T4, Protein deacetylase HDAC6 (Homo sapiens) (UniProt Q9UBN7) (assay: Inhibition of HDAC6 in human KB cells assessed as increase in tubulin acetylation at 100 uM after 4 hrs by Western blotting analysis).
T4 sequence (whole entry): T3 sequence (Q9UBN7 whole entry)
Assay type: cell-based
Outline: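 KB cells were plated for 24 h, then compound-treated for 4 h (tubulin acetylation) or 24 h (histone H4 acetylation). Cells were PBS-washed and lysed in CelLytic M with protease inhibitor cocktail. Protein was Bradford-quantified and equal amounts were resolved by SDS-PAGE at 100 V. Detection used IRDye680 and IRDye800 secondary antibodies.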
For `Nc1nc2ncc(CNc3ccc(C(=O)NO)cc3)nc2c(=O)[nH]1`, the Activity was “Active”.

Each molecule was assayed on KB (assay: Cytotoxicity against human KB cells after 72 hrs by MTS assay).
Assay type: functional, cell-based
`CC(=O)Nc1ccc(C(=O)Nc2cc(-c3cccs3)ccc2N)cc1` was tested, and the IC50 was 5.27 µM.

Species: Homo sapiens
Experiment: Selectivity ratio of IC50 for His-tagged HDAC8 (unknown origin) to IC50 for His-tagged HDAC6 (unknown origin)
Outline: as §1
With `Nc1nc2ncc(CNc3ccc(C(=O)NO)cc3)nc2c(=O)[nH]1` the Ratio IC50 was 32.

The molecules below were run against T5, Histone deacetylase 8 (Homo sapiens) (UniProt Q9BY41) (assay: Inhibition of His-tagged HDAC8 (unknown origin) expressed in Escherichia coli BL21(DE3) at 10 uM after 60 mins by MALDI mass spectrometry).
T5 sequence (whole entry): T1 sequence (Q9BY41 whole entry)
Outline: as §1
With `Nc1nc2ncc(CNc3ccc(C(=O)N[C@@H](CCC(=O)NCCCC(=O)NO)C(=O)O)cc3)nc2c(=O)[nH]1` the inhibition was 40%. In the case of `Nc1nc2ncc(CNc3ccc(C(=O)N[C@@H](CCC(=O)NCCCCCCC(=O)Nc4cc(-c5cccs5)ccc4N)C(=O)O)cc3)nc2c(=O)[nH]1`, the inhibition is reported as under 20%. `Nc1nc2ncc(CNc3ccc(C(=O)N[C@@H](CCC(=O)NO)C(=O)O)cc3)nc2c(=O)[nH]1` gave an inhibition of under 20%. Molecule `Nc1nc2ncc(CNc3ccc(C(=O)N[C@@H](CCC(=O)NCCCCCCCCC(=O)Nc4cc(-c5cccs5)ccc4N)C(=O)O)cc3)nc2c(=O)[nH]1` has an inhibition of under 20%. `Nc1nc2ncc(CNc3ccc(C(=O)N[C@@H](CCC(=O)NCCCC(=O)Nc4cc(-c5cccs5)ccc4N)C(=O)O)cc3)nc2c(=O)[nH]1` was tested, and the inhibition was 23%.

The molecules below were run against T4, Protein deacetylase HDAC6 (Homo sapiens) (assay: Inhibition of His-tagged HDAC6 (unknown origin) expressed in Escherichia coli BL21(DE3) at 10 uM after 60 mins by MALDI mass spectrometry).
Outline: as §1
Molecule `Nc1nc2ncc(CNc3ccc(C(=O)N[C@@H](CCC(=O)NCCCCCCC(=O)Nc4cc(-c5cccs5)ccc4N)C(=O)O)cc3)nc2c(=O)[nH]1` has an inhibition of under 20%. With `Nc1nc2ncc(CNc3ccc(C(=O)N[C@@H](CCC(=O)NO)C(=O)O)cc3)nc2c(=O)[nH]1` the inhibition was under 20%. `Nc1nc2ncc(CNc3ccc(C(=O)N[C@@H](CCC(=O)NCCCCCCCCC(=O)Nc4cc(-c5cccs5)ccc4N)C(=O)O)cc3)nc2c(=O)[nH]1` was tested, and the inhibition was under 20%. `Nc1nc2ncc(CNc3ccc(C(=O)N[C@@H](CCC(=O)NCCCCCCCC(=O)Nc4cc(-c5cccs5)ccc4N)C(=O)O)cc3)nc2c(=O)[nH]1` gave an inhibition of under 20%. `Nc1nc2ncc(CNc3ccc(C(=O)N[C@@H](CCC(=O)NCCCC(=O)Nc4cc(-c5cccs5)ccc4N)C(=O)O)cc3)nc2c(=O)[nH]1` gave an inhibition of 22.8%.
